The record followed here is ChEMBL document CHEMBL2346563, “A series of nonsecosteroidal vitamin D receptor agonists for osteoporosis therapy” (Bioorg Med Chem, 2013).

Data set [1] relates to Rattus norvegicus. The data set can be described thus: Toxicity in ovariectomized immatured Sprague-Dawley rat osteoporosis model assessed as effect on serum calcium level at 40 ng/kg, po once daily for 5 times per week for 4 weeks relative to control. The data set is classed as organism-based. Conditions: in vivo, 4e-05 mg/kg, 672 h. Put shortly:
(§1)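 Ovariectomized female 8-week-old Sprague–Dawley rats, n = 6 per group. Oral dosing five times per week for 4 weeks in medium-chain triglyceride (1 mL/kg). Vehicle-treated OVX and sham rats served as controls. Abdominal aortic blood drawn under ether 24 h after the last dose; serum calcium measured by autoanalyzer. ΔCa (%) = (treated − vehicle)/vehicle × 100. Mean ± SE.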

Data set [2] in a line: AUC (infinity) in Sprague-Dawley rat at 100 ug/kg, iv. The data set is classed as ADME, organism-based. Also on record: dose 100 ug/kg, time infinity, route intravenous. Conditions: plasma, 0.1 mg/kg. A digest of the protocol:
(§2)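 Male Sprague–Dawley rats, 8 weeks old, fed, n = 3 per route. Single 100 µg/kg dose, iv in ethanol/Tween20/saline (10:2:88) or po in ethanol/MCT (1:9). Blood taken from the jugular vein and centrifuged to plasma. Drug extracted with diethyl ether and quantified by LC-MS/MS. Bioavailability given as F (%).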

The subject of a further data set is Salmonella typhimurium. The data set can be described thus: Genotoxicity in Salmonella typhimurium by Ames test. Format: toxicity, organism-based. Conditions: salmonella enterica subsp. enterica serovar typhimurium. (In general: The Ames test detects mutagens through reverse mutation in bacteria.)
Data set [3] is described as follows: Total clearance in Sprague-Dawley rat at 100 ug/kg, iv. Format: ADME, organism-based. Conditions: in vivo, 0.1 mg/kg. A digest of the protocol: as §2
Data set [4] in a line: Volume of distribution at steady state in Sprague-Dawley rat at 100 ug/kg, iv. Format: ADME, organism-based. Conditions: in vivo, 0.1 mg/kg, read-out: Vdss. Put shortly:
as §2

In data set [5] the test system is Rattus norvegicus. The data set can be described thus: Toxicity in ovariectomized matured Sprague-Dawley rat osteoporosis model assessed as effect on body weight at 0.75 to 12 ng/kg, po once daily for 5 times per week for 4 weeks. The data set is classed as organism-based. Conditions: in vivo, 672 h.
The test system of data set [6] is Rattus norvegicus. The data set is described as follows: Prevention of bone mineral density loss in ovariectomized immatured Sprague-Dawley rat osteoporosis model at 20 ng/kg, po once daily for 5 times per week for 4 weeks relative to control. The data set is classed as functional. A digest of the protocol:
(§3)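 Female 8-week-old Sprague–Dawley (Crj: CD (SD)) rats, ovariectomized or sham-operated, n = 6 per group. From one day after surgery, oral dosing five times per week for 4 weeks; vehicle was medium-chain triglyceride at 1 mL/kg. Distal femur BMD read by dual-energy X-ray absorptiometry 24 h after the last dose. ΔBMD (%) = (treated − vehicle)/(sham − vehicle) × 100. Mean ± SE.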

Data set [7] can be described thus: Genotoxicity in micronucleus (unknown origin) by micronucleus assay.
Data set [8] can be described thus: Half life in Sprague-Dawley rat at 100 ug/kg, po. Format: ADME, organism-based. Conditions: in vivo, 0.1 mg/kg. A digest of the protocol: as §2
Data set [9] can be described thus: Mean residence time in Sprague-Dawley rat at 100 ug/kg, po. The data set is classed as ADME, organism-based. Conditions: in vivo, 0.1 mg/kg. A digest of the protocol: as §2
Data set [10] in a line: Mean residence time in Sprague-Dawley rat at 100 ug/kg, iv. The data set is classed as ADME, organism-based. Conditions: in vivo, 0.1 mg/kg. A digest of the protocol: as §2
Data set [11] has as its system Rattus norvegicus. The data set is described as follows: Prevention of bone mineral density loss in distal femur of ovariectomized matured po dosed Sprague-Dawley rat osteoporosis model administered once daily for 5 times per week for 4 weeks. Format: functional, organism-based. A digest of the protocol: (§4)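 Female 8-month-old Sprague–Dawley rats, ovariectomized or sham-operated, n = 8 per group. Starting one day post-surgery, oral dosing at 0.75–12 ng/kg, five times per week for 4 weeks; vehicle was MCT at 1 mL/kg. At 24 h after the last dose, aortic blood was taken for serum calcium by autoanalyzer. Distal femur and lumbar spine BMD measured by DXA.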

Data set [12] has as its system Rattus norvegicus. The data set can be described thus: Prevention of bone mineral density loss in ovariectomized immatured Sprague-Dawley rat osteoporosis model at 10 ng/kg, po once daily for 5 times per week for 4 weeks relative to control. Format: functional. A digest of the protocol: as §3
The subject of data set [13] is Rattus norvegicus. The data set can be described thus: Toxicity in ovariectomized matured Sprague-Dawley rat osteoporosis model assessed as effect on serum calcium level at 0.75 to 6 ng/kg, po once daily for 5 times per week for 4 weeks relative to control. Format: organism-based. Conditions: in vivo, 672 h. A digest of the protocol:
as §4

Data set [14] is described as follows: AUC (infinity) in Sprague-Dawley rat at 100 ug/kg, po. The data set is classed as ADME, organism-based. Also on record: dose 100 ug/kg, time infinity, route oral. Conditions: plasma, 0.1 mg/kg. A digest of the protocol: as §2
Data set [15] relates to Rattus norvegicus. The data set can be described thus: Toxicity in ovariectomized matured Sprague-Dawley rat osteoporosis model assessed as effect on serum calcium level at 12 ng/kg, po once daily for 5 times per week for 4 weeks relative to control. The data set is classed as organism-based. Conditions: in vivo, 1.2e-05 mg/kg, 672 h. A digest of the protocol:
as §4

A short description of data set [16]: Half life in Sprague-Dawley rat at 100 ug/kg, iv. The data set is classed as ADME, organism-based. Conditions: in vivo, 0.1 mg/kg. Put shortly:
as §2

Data set [17] is described as follows: Cmax in Sprague-Dawley rat at 100 ug/kg, po. The data set is classed as ADME, organism-based. Also on record: dose 100 ug/kg, route oral. Conditions: in vivo, 0.1 mg/kg. A digest of the protocol: as §2
Data set [18] relates to Rattus norvegicus. The data set is described as follows: Toxicity in ovariectomized immatured Sprague-Dawley rat osteoporosis model assessed as effect on serum calcium level at 20 ng/kg, po once daily for 5 times per week for 4 weeks relative to control. Conditions: in vivo, 2e-05 mg/kg, 672 h. The data set is classed as organism-based. A digest of the protocol: as §1
A short description of data set [19]: Oral bioavailability in Sprague-Dawley rat at 100 ug/kg. Format: ADME, organism-based. Conditions: in vivo, 0.1 mg/kg. A digest of the protocol: as §2
Data set [20] concerns Rattus norvegicus. The data set is described as follows: Toxicity in ovariectomized immatured Sprague-Dawley rat osteoporosis model assessed as effect on serum calcium level at 10 ng/kg, po once daily for 5 times per week for 4 weeks relative to control. The data set is classed as organism-based. Conditions: in vivo, 1e-05 mg/kg, 672 h. A digest of the protocol:
as §1

The subject of data set [21] is Rattus norvegicus. The data set is described as follows: Prevention of bone mineral density loss in ovariectomized immatured Sprague-Dawley rat osteoporosis model at 40 ng/kg, po once daily for 5 times per week for 4 weeks relative to control. The data set is classed as functional. Put shortly:
as §3

For data set [22], the system named is Rattus norvegicus. The data set can be described thus: Toxicity in ovariectomized immatured Sprague-Dawley rat osteoporosis model assessed as effect on serum calcium level at 30 ng/kg, po once daily for 5 times per week for 4 weeks relative to control. Conditions: in vivo, 3e-05 mg/kg, 672 h. The data set is classed as organism-based. A digest of the protocol: as §1

Data set [23] concerns Rattus norvegicus. The data set is described as follows: Prevention of bone mineral density loss in ovariectomized immatured Sprague-Dawley rat osteoporosis model at 30 ng/kg, po once daily for 5 times per week for 4 weeks relative to control. Format: functional. Put shortly:
as §3

The subject of data set [24] is Rattus norvegicus. The data set is described as follows: Prevention of bone mineral density loss in ovariectomized immatured Sprague-Dawley rat osteoporosis model administered orally once daily for 5 times per week for 4 weeks. The data set is classed as functional, organism-based. Put shortly:
as §3

Data set [25] has as its system Rattus norvegicus. The data set can be described thus: Prevention of bone mineral density loss in ovariectomized immatured Sprague-Dawley rat osteoporosis model at 50 ng/kg, po once daily for 5 times per week for 4 weeks relative to control. The data set is classed as functional. Put shortly: as §3
Data set [26] deals with Rattus norvegicus. The data set is described as follows: Toxicity in ovariectomized immatured Sprague-Dawley rat osteoporosis model assessed as effect on serum calcium level at 25 ng/kg, po once daily for 5 times per week for 4 weeks relative to control. Conditions: in vivo, 2.5e-05 mg/kg, 672 h. Format: organism-based. A digest of the protocol:
as §1

Data set [27] relates to Rattus norvegicus. The data set is described as follows: Toxicity in ovariectomized immatured Sprague-Dawley rat osteoporosis model assessed as effect on serum calcium level at 50 ng/kg, po once daily for 5 times per week for 4 weeks relative to control. The data set is classed as organism-based. Conditions: in vivo, 5e-05 mg/kg, 672 h. A digest of the protocol:
as §1

The test system of data set [28] is Rattus norvegicus. The data set is described as follows: Prevention of bone mineral density loss in ovariectomized immatured Sprague-Dawley rat osteoporosis model at 25 ng/kg, po once daily for 5 times per week for 4 weeks relative to control. Format: functional. A digest of the protocol: as §3
Data set [29] concerns Rattus norvegicus. The data set can be described thus: Toxicity in ovariectomized immatured Sprague-Dawley rat osteoporosis model assessed as effect on serum calcium level at 80 ng/kg, po once daily for 5 times per week for 4 weeks relative to control. The data set is classed as organism-based. Conditions: in vivo, 8e-05 mg/kg, 672 h. Put shortly: as §1
The subject of data set [30] is Rattus norvegicus. The data set can be described thus: Prevention of bone mineral density loss in ovariectomized immatured Sprague-Dawley rat osteoporosis model at 80 ng/kg, po once daily for 5 times per week for 4 weeks relative to control. The data set is classed as functional. A digest of the protocol:
as §3

The test system of data set [31] is Rattus norvegicus. The data set is described as follows: Toxicity in ovariectomized immatured Sprague-Dawley rat osteoporosis model assessed as effect on serum calcium level at 320 ng/kg, po once daily for 5 times per week for 4 weeks relative to control. The data set is classed as organism-based. Conditions: in vivo, 0.00032 mg/kg, 672 h. Put shortly:
as §1

The test system of data set [32] is Rattus norvegicus. The data set can be described thus: Prevention of bone mineral density loss in ovariectomized immatured Sprague-Dawley rat osteoporosis model at 320 ng/kg, po once daily for 5 times per week for 4 weeks relative to control. Format: functional. A digest of the protocol: as §3

Structures are written as SMILES.

Consider `CCC(O)(/C=C/c1ccc(C(CC)(CC)c2ccc(-c3ccc(CC(=O)O)cn3)c(C)c2)cc1C)CC`, for which the Activity is 8.4% in the data set on Rattus norvegicus [1]; “Non-toxic” with Salmonella typhimurium; “Non-toxic” with Rattus norvegicus [5]; 172% in the data set with Rattus norvegicus [6]; “Non-toxic” in data set [7]; “Dose-dependent effect” in the data set on Rattus norvegicus [11]. Also, the Activity with Rattus norvegicus [12] is given as 122%; in the data set on Rattus norvegicus [13], “Non-toxic”; in the data set on Rattus norvegicus [15], “Toxic”; in the data set on Rattus norvegicus [18], 2.2%; in the data set with Rattus norvegicus [20], -2.9%; with Rattus norvegicus [21], 198%. Besides, the AUC(0-inf) turned out to be 1130 ng·h/mL in data set [2] and 1650 ng·h/mL in data set [14]. The clearance in [3] is 1.51 mL/min/kg. In data set [4], the Vd amounted to 0.99 L/kg. The results for the half-life in data set [8] and in data set [16] were 17.6 h and 8.5 h, respectively. The MRT in data set [9] was 28.3 h; in [10], 11.2 h. In [17], this molecule gave a Cmax of 54 ng/mL. The molecule also had a bioavailability in [19] of 95.1%.
As for `CCC(CC)(c1ccc(/C=C/C(O)(C(F)(F)F)C(F)(F)F)c(C)c1)c1ccc(-c2ccc(CC(=O)O)cc2)c(C)c1`, the Activity is 6.9% in the data set on Rattus norvegicus [22]; 89% with Rattus norvegicus [23]; “Dose-dependent effect” with Rattus norvegicus [24]; 47% in the data set on Rattus norvegicus [12]; 0.6% in the data set with Rattus norvegicus [20].
On to `CCC(CC)(c1ccc(/C=C/C(O)(C(F)(F)F)C(F)(F)F)c(C)c1)c1ccc(-c2ccc(CC(=O)O)c(F)c2)c(C)c1`, for which the Activity entry with Rattus norvegicus [24] was “Dose-dependent effect”.
With `CCC(O)(/C=C/c1ccc(C(CC)(CC)c2ccc(-c3ccc(CC(=O)O)cc3)c(C)c2)cc1C)CC`, the Activity result was “Dose-dependent effect” in the data set on Rattus norvegicus [24]; 81% in the data set with Rattus norvegicus [25]; 0.7% with Rattus norvegicus [26]; 8.7% with Rattus norvegicus [27]; 42% in the data set on Rattus norvegicus [28].
Regarding `C=C1/C(=C\C=C2/CCC[C@]3(C)[C@@H]([C@H](C)CCCC(C)(C)O)CC[C@@H]23)C[C@@H](O)C[C@@H]1O` [CALCITRIOL], the Activity was found to be 2.5% with Rattus norvegicus [29]; 4% in the data set with Rattus norvegicus [6]; 53% in the data set on Rattus norvegicus [30]; 5.1% in the data set on Rattus norvegicus [31]; 58% in the data set with Rattus norvegicus [32]; 2.5% with Rattus norvegicus [18].

One may read the AUC(0-inf) as the area under the concentration-time curve extrapolated to infinity. The term clearance denotes a measure of how efficiently the substance is removed, as volume per time. Higher therefore signals efficient removal. In general, half-life refers to the time in which the quantity being followed falls by half. A high value points to slow loss. By MRT is commonly meant a mean duration of stay, worked out from the concentration-time curve. One may read the Cmax as the peak of the concentration-time curve. A word on the bioavailability: it is dose-corrected exposure relative to a reference, in per cent. High values mean much systemic uptake, low ones little systemic uptake.
